One molecule from ChEMBL document CHEMBL1122206, “Use of adenine nucleotide derivatives to assess the potential of exo-active-site-directed reagents as species- or isozyme-specific enzyme inactivators. 5. Interactions of adenosine 5'-triphosphate derivatives with rat pyruvate kinases, Escherichia coli thymidine kinase, and yeast and rat …” (1982) can be followed below.

The nature of assay [1]: Substrate concentration for half maximal velocity was reported for rat hexokinase I. In short, it runs like this: (§1)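 Coupled glucose-6-phosphate dehydrogenase/NADP assay: A340 rate at 22 °C in 0.05 M Tris-HCl pH 7.6 with 6.6 mM MgCl2, 10 mM α-D-glucose and 0.93 mM NADP, nucleotide varied. KM was taken from linear double-reciprocal plots. Rat HK I and III came from electrofocused, dialysed liver extract, HK II from dialysed muscle extract, and yeast HK was isoelectric-focused.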

The target in assay [2] is T1, Hexokinase-3 (Rattus norvegicus) (UniProt P27926).
T1 sequence (whole entry): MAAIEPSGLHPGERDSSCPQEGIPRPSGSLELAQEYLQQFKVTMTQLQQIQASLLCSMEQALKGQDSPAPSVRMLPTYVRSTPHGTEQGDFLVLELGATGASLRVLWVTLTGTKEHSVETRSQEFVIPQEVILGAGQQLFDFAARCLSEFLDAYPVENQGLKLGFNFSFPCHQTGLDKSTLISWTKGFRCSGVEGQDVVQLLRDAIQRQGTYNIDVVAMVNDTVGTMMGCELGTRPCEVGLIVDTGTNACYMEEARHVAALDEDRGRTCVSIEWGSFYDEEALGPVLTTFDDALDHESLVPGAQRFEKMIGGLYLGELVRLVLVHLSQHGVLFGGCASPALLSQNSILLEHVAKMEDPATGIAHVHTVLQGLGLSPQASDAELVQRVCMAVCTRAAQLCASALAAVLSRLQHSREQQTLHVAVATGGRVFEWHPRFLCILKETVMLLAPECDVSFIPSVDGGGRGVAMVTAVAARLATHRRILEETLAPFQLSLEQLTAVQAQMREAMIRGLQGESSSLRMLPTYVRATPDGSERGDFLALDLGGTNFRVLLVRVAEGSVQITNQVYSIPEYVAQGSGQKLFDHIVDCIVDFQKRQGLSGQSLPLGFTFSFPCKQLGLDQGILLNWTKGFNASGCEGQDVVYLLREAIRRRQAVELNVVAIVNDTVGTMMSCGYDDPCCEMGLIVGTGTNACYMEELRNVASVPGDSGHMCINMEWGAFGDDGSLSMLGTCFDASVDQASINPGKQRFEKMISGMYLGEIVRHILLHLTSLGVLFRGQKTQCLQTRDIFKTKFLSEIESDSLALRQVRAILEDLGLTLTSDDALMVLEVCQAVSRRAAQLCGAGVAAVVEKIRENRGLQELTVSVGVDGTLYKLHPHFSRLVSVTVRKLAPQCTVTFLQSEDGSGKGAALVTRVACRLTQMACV
The assay is described as follows: Time dependent inhibition of Hexokinase type III activity after 6 h, at 22 degrees celsius, at 5 mM.

Assay [3] can be described thus: Compound was tested for substrate constants with yeast hexokinase. Maximal velocity Vmax was reported. In short, it runs like this:
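Hexokinase KM and Vmax taken from linear double-reciprocal plots of initial velocity vs. nucleotide level. Assays at 22 °C, coupled to glucose-6-phosphate dehydrogenase (A340), in 0.05 M Tris-HCl pH 7.6 with 6.6 mM MgCl2, 10 mM glucose and 0.93 mM NADP. Yeast HK was isoelectric-focused. Rat HK I and III came from liver, HK II from muscle (male Sprague-Dawley).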

A short description of assay [4]: Substrate concentration for half maximal velocity was reported for rat hexokinase II. Summed up:
as §1

Assay [5] concerns the target Thymidine kinase (Escherichia coli) (UniProt P23331). Kind of assay: Compound was tested for the loss of thymidine kinase activity from Escherichia coli after 6 hr at 0 degrees C at 10 mM.
The target of assay [6] is T2, Hexokinase-2 (Rattus norvegicus) (UniProt P27881).
T2 sequence (whole entry): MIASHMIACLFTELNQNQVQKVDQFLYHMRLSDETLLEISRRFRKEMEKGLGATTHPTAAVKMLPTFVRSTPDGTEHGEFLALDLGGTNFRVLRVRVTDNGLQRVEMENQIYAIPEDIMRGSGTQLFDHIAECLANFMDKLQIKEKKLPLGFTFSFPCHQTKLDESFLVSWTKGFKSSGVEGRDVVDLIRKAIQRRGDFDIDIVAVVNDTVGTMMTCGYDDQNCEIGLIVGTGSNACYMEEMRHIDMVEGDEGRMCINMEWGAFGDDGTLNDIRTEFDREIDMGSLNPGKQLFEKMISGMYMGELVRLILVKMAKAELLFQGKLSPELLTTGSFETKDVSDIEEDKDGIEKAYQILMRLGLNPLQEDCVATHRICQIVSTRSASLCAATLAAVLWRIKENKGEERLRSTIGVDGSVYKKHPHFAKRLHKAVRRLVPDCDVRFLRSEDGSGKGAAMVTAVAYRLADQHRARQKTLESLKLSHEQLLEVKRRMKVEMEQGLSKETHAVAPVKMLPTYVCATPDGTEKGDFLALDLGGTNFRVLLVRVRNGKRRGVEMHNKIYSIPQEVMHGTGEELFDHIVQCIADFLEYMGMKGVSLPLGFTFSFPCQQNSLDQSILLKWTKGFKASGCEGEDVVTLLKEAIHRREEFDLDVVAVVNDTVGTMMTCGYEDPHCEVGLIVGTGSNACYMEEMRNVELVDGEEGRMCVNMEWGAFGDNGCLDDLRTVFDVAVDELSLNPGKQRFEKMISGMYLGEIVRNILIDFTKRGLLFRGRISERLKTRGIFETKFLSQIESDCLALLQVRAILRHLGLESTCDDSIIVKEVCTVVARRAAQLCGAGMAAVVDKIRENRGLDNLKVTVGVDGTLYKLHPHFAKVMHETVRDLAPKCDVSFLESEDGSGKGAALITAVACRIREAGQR
The assay is described as follows: Substrate activity against Rat hexokinase II as 1:1 Mg complex at 5.0 mM. Summed up: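 Hexokinase activity read at 22 °C as A340 change, coupled to glucose-6-phosphate dehydrogenase, in 0.05 M Tris-HCl pH 7.6 with 6.6 mM MgCl2, 10 mM α-D-glucose and 0.93 mM NADP. Donor was 5.0 mM MgATP derivative (1:1 Mg complex) in place of ATP. Yeast HK was isoelectric-focused. Rat HK I and III came from electrofocused liver extract, HK II from dialysed muscle extract.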

Assay [7] in a line: Compound was tested for substrate constants with rat hexokinase. Maximal velocity Vmax was reported. In short, it runs like this: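 Rat HK I and HK III came from liver extract of an adult male Sprague-Dawley rat and were separated by electrofocusing and dialysed; HK II was dialysed muscle extract. The coupled assay ran at 22 °C in 0.05 M Tris-HCl pH 7.6 with 6.6 mM MgCl2, 10 mM glucose, 0.93 mM NADP and G6P dehydrogenase, read at 340 nm. Constants came from linear double-reciprocal plots.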

Thymidine kinase (Escherichia coli), sequence (P23331 whole entry, looked up): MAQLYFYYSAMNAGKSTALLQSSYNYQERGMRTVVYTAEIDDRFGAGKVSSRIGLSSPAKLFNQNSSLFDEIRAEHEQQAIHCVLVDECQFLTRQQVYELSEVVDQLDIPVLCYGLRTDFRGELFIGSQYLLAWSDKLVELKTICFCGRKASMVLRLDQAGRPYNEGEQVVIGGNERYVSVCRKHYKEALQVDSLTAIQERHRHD

By Km is commonly meant the substrate concentration at which the rate is half of its maximum. The term inhibition denotes the change of the read-out against control, counted positive when it falls. A higher inhibition goes with a strong effect. Regarding `Nc1ncnc2c1ncn2[C@@H]1O[C@H](COP(=O)(O)OP(=O)(O)OP(=O)(O)O)[C@@H](O)[C@H]1O`, the Michaelis constant (Km) in assay [1] came to 440 µM; in assay [4], 710 µM. Moreover, the inhibition in assay [2] and in assay [5] was 0% each time. Besides, the Vmax in assay [3] and in assay [7] was 100% throughout. The Relative velocity in assay [6] worked out at 1.
